Assay results from ChEMBL document CHEMBL1772963, “Isolation and structure of homotemsirolimuses A, B, and C” (J Nat Prod, 2011).

Columns and labels:
[1] = target: Serine/threonine-protein kinase mTOR (Homo sapiens, UniProt P42345); assay: Inhibition of FKBP12-independent human recombinant mTOR expressed in HEK293 cells using His6-S6K1 as a substrate by DELFIA assay; type: cell-based
In short: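 Recombinant mTOR kinase activity measured with no FKBP12 present, with vehicle or a range of compound doses. IC50 derived by plotting percent inhibition relative to control.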

LNCaP = assay: Antiproliferative activity against human LNCAP cells after 3 days by MTS assay; type: functional, cell-based; conditions: 72 h
In short: (§1)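 Cells seeded in 96-well plates for 24 h, then treated with vehicle or a range of compound doses for 3 days. Viable cell density read by MTS assay. IC50 taken from plots of percent inhibition versus vehicle control.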

[2] = Antiproliferative activity against human MDA468 cells after 3 days by MTS assay; type: functional, cell-based; conditions: MDA-MB-468, 72 h; in short: as §1

Structure (SMILES)	IC50 [1] [nM]	IC50 (LNCaP) [nM]	IC50 [2] [nM]
CC[C@@H]1CC[C@H]2C[C@H](OC)/C(C)=C/C=C/C=C/[C@@H](C)C[C@@H](C)C(=O)[C@H](OC)[C@H](O)/C(C)=C/[C@@H](C)C(=O)C[C@@H]([C@H](C)C[C@@H]3CC[C@@H](OC(=O)C(C)(CO)CO)[C@H](OC)C3)OC(=O)[C@@H]3CCCCN3C(=O)C(=O)[C@]1(O)O2 [HOMOTEMSIROLIMUS A]	1800	2.5	1
CC[C@@H]1/C=C/C=C/C=C(\C)[C@@H](OC)C[C@@H]2CC[C@@H](C)[C@@](O)(O2)C(=O)C(=O)N2CCCC[C@H]2C(=O)O[C@H]([C@H](C)C[C@@H]2CC[C@@H](OC(=O)C(C)(CO)CO)[C@H](OC)C2)CC(=O)[C@H](C)/C=C(\C)[C@@H](O)[C@@H](OC)C(=O)[C@H](C)C1 [HOMOTEMSIROLIMUS B]	2500	13	5
CC[C@@H]1/C=C(\C)[C@@H](O)[C@@H](OC)C(=O)[C@H](C)C[C@H](C)/C=C/C=C/C=C(\C)[C@@H](OC)C[C@@H]2CC[C@@H](C)[C@@](O)(O2)C(=O)C(=O)N2CCCC[C@H]2C(=O)O[C@H]([C@H](C)C[C@@H]2CC[C@@H](OC(=O)C(C)(CO)CO)[C@H](OC)C2)CC1=O [HOMOTEMSIROLIMUS C]	2100	8	5
CO[C@H]1C[C@@H]2CC[C@@H](C)[C@@](O)(O2)C(=O)C(=O)N2CCCC[C@H]2C(=O)O[C@H]([C@H](C)C[C@@H]2CC[C@@H](OC(=O)C(C)(CO)CO)[C@H](OC)C2)CC(=O)[C@H](C)/C=C(\C)[C@@H](O)[C@@H](OC)C(=O)[C@H](C)C[C@H](C)/C=C/C=C/C=C/1C [TEMSIROLIMUS]	1760	0.5	8
